In ChEMBL document CHEMBL1629633, “Prevalence of sulfonamide resistance genes in bacterial isolates from manured agricultural soils and pig slurry in the United Kingdom” (2009):

How the values were obtained:
Pseudomonas lini = assay: Antimicrobial activity against Pseudomonas lini isolate C701 harboring sul1 to sul3 genes assessed as antibiotic resistance breakpoint by agar dilution method; format: functional
Procedure, shortened: (§1)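 Agar dilution on Iso-Sensitest agar for MICs and resistance breakpoints. Each isolate's inoculum (100 μl) was adjusted to OD600 0.4. Isolates came from soil cores of a field given pig slurry, or from the pig slurry itself. They were picked from nonselective or antibiotic plates incubated aerobically at 28°C, purified by restreaking, checked for sul genes by PCR and identified by 16S rRNA sequencing.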

Pseudomonas putida = assay: Antimicrobial activity against Pseudomonas putida isolate C231 harboring sul1 to sul3 genes assessed as antibiotic resistance breakpoint by agar dilution method; format: functional; procedure, shortened: as §1
Acinetobacter lwoffii [1] = assay: Antimicrobial activity against Acinetobacter lwoffii isolate C141 harboring sul1 to sul3 genes assessed as antibiotic resistance breakpoint by agar dilution method; format: functional; procedure, shortened: as §1
Shigella flexneri = assay: Antimicrobial activity against Shigella flexneri isolate C506 harboring sul1 to sul3 genes assessed as antibiotic resistance breakpoint by agar dilution method; format: functional
Procedure, shortened: (§2)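 Isolates were recovered from manured clay soil or pig slurry on Iso-Sensitest agar at 28°C. sul genes were detected by PCR, and identity was assigned by ~800 bp 16S rRNA sequencing. MICs and resistance breakpoints were found by agar dilution on Iso-Sensitest agar, with each inoculum (100 μl) adjusted to OD600 0.4.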

Aerococcus viridans [2] = assay: Antimicrobial activity against Aerococcus viridans isolate PGS22 harboring sul1 to sul3 genes assessed as antibiotic resistance breakpoint by agar dilution method; format: functional; procedure, shortened: as §1
Acinetobacter lwoffii [3] = assay: Antimicrobial activity against Acinetobacter lwoffii isolate C2 harboring sul1 to sul3 genes assessed as antibiotic resistance breakpoint by agar dilution method; format: functional; procedure, shortened: as §1
Pseudomonas borealis = assay: Antimicrobial activity against Pseudomonas borealis isolate C5 harboring sul1 to sul3 genes assessed as antibiotic resistance breakpoint by agar dilution method; format: functional; procedure, shortened: as §1
[4] = tested on: Arthrobacter arilaitensis; assay: Antimicrobial activity against Arthrobacter arilaitensis isolate C361 harboring sul1 to sul3 genes assessed as antibiotic resistance breakpoint by agar dilution method; format: functional, Glutamicibacter arilaitensis; procedure, shortened: as §1
Aerococcus viridans [5] = assay: Antimicrobial activity against Aerococcus viridans isolate PGS21 harboring sul1 to sul3 genes assessed as antibiotic resistance breakpoint by agar dilution method; format: functional; procedure, shortened: as §1
Acinetobacter lwoffii [6] = assay: Antimicrobial activity against Acinetobacter lwoffii isolate C15 harboring sul1 to sul3 genes assessed as antibiotic resistance breakpoint by agar dilution method; format: functional; procedure, shortened: as §1
[7] = Antimicrobial activity against Psychrobacter ikaite isolate C20 harboring sul1 to sul3 genes assessed as antibiotic resistance breakpoint by agar dilution method; format: functional; procedure, shortened: as §1
[8] = Antimicrobial activity against Psychrobacter ikaite isolate C713 harboring sul1 to sul3 genes assessed as antibiotic resistance breakpoint by agar dilution method; format: functional; procedure, shortened: as §2
[9] = tested on: Acinetobacter calcoaceticus; assay: Antimicrobial activity against Acinetobacter calcoaceticus isolate C35 harboring sul1 to sul3 genes assessed as antibiotic resistance breakpoint by agar dilution method; format: functional; procedure, shortened: as §1
[10] = tested on: Acinetobacter calcoaceticus; assay: Antimicrobial activity against Acinetobacter calcoaceticus isolate C36 harboring sul1 to sul3 genes assessed as antibiotic resistance breakpoint by agar dilution method; format: functional; procedure, shortened: as §1
Acinetobacter lwoffii [11] = assay: Antimicrobial activity against Acinetobacter lwoffii isolate C37 harboring sul1 to sul3 genes assessed as antibiotic resistance breakpoint by agar dilution method; format: functional; procedure, shortened: as §1
[12] = tested on: Acinetobacter rhizosphaerae; assay: Antimicrobial activity against Acinetobacter rhizosphaerae isolate C44 harboring sul1 to sul3 genes assessed as antibiotic resistance breakpoint by agar dilution method; format: functional; procedure, shortened: as §1
Bacillus psychrodurans = assay: Antimicrobial activity against Bacillus psychrodurans isolate C328 harboring sul1 to sul3 genes assessed as antibiotic resistance breakpoint by agar dilution method; format: functional, Psychrobacillus psychrodurans; procedure, shortened: as §1
Acinetobacter baumannii = assay: Antimicrobial activity against Acinetobacter baumannii isolate C442 harboring sul1 to sul3 genes assessed as antibiotic resistance breakpoint by agar dilution method; format: functional; procedure, shortened: as §1
[13] = Antimicrobial activity against Acinetobacter sp. N2 isolate C439 harboring sul1 to sul3 genes assessed as antibiotic resistance breakpoint by agar dilution method; format: functional; procedure, shortened: as §1
[14] = tested on: Lysinibacillus sphaericus; assay: Antimicrobial activity against Bacillus sphaericus isolate C237 harboring sul1 to sul3 genes assessed as antibiotic resistance breakpoint by agar dilution method; format: functional; procedure, shortened: as §1
[15] = Antimicrobial activity against Acinetobacter sp. An9 isolate PGS49 harboring sul1 to sul3 genes assessed as antibiotic resistance breakpoint by agar dilution method; format: functional; procedure, shortened: as §1
Acinetobacter lwoffii [16] = assay: Antimicrobial activity against Acinetobacter lwoffii isolate PGS47 harboring sul1 to sul3 genes assessed as antibiotic resistance breakpoint by agar dilution method; format: functional; procedure, shortened: as §1
[17] = Antimicrobial activity against Psychrobacter sp. DY9-2 isolate C711 harboring sul1 to sul3 genes assessed as antibiotic resistance breakpoint by agar dilution method; format: functional; procedure, shortened: as §2
[18] = tested on: Psychrobacter frigidicola; assay: Antimicrobial activity against Psychrobacter frigidicola isolate C712 harboring sul1 to sul3 genes assessed as antibiotic resistance breakpoint by agar dilution method; format: functional; procedure, shortened: as §1

SMILES | Activity (Pseudomonas lini) | Activity (Pseudomonas putida) | Activity (Acinetobacter lwoffii [1]) | Activity (Shigella flexneri) | Activity (Aerococcus viridans [2]) | Activity (Acinetobacter lwoffii [3]) | Activity [4] | Activity (Acinetobacter lwoffii [6]) | Activity [7] | Activity [8] | Activity [9] | Activity [10] | Activity (Acinetobacter lwoffii [11]) | Activity [12] | Activity (Bacillus psychrodurans) | Activity (Acinetobacter baumannii) | Activity [13] | Activity [14] | Activity [17] | Activity [18] | also measured
CC1(C)S[C@@H]2[C@H](NC(=O)[C@H](N)c3ccccc3)C(=O)N2[C@H]1C(=O)O [AMPICILLIN] | 16 µg/mL | 16 µg/mL | 16 µg/mL | 16 µg/mL | – | – | – | – | – | – | – | – | – | – | – | – | – | – | – | – | –
O=C(N[C@H](CO)[C@H](O)c1ccc([N+](=O)[O-])cc1)C(Cl)Cl [CHLORAMPHENICOL] | – | 16 µg/mL | 16 µg/mL | 16 µg/mL | 16 µg/mL | 16 µg/mL | 16 µg/mL | 16 µg/mL | 16 µg/mL | 16 µg/mL | 16 µg/mL | 16 µg/mL | 16 µg/mL | 16 µg/mL | 16 µg/mL | 16 µg/mL | – | – | – | – | Activity (Pseudomonas borealis): 16 µg/mL; Activity (Aerococcus viridans [5]): 16 µg/mL
NC[C@@H]1O[C@H](O[C@H]2[C@@H](O)[C@H](O[C@@H]3[C@@H](O)[C@H](N)C[C@H](N)[C@H]3O[C@H]3O[C@H](CN)[C@@H](O)[C@H](O)[C@H]3N)O[C@@H]2CO)[C@H](N)[C@@H](O)[C@@H]1O [FRAMYCETIN] | – | 8 µg/mL | 8 µg/mL | 8 µg/mL | 8 µg/mL | – | 8 µg/mL | 8 µg/mL | – | – | – | – | – | 8 µg/mL | 8 µg/mL | – | – | – | – | – | –
NC[C@H]1O[C@H](O[C@H]2[C@H](O)[C@@H](O[C@H]3O[C@H](CO)[C@@H](O)[C@H](N)[C@H]3O)[C@H](N)C[C@@H]2N)[C@H](O)[C@@H](O)[C@@H]1O [KANAMYCIN] | – | – | 16 µg/mL | 16 µg/mL | – | – | – | – | – | – | – | – | – | – | 16 µg/mL | – | – | – | – | – | –
CCn1cc(C(=O)O)c(=O)c2ccc(C)nc21 [NALIDIXIC ACID] | 16 µg/mL | 16 µg/mL | 16 µg/mL | 16 µg/mL | 16 µg/mL | 16 µg/mL | 16 µg/mL | 16 µg/mL | 16 µg/mL | 16 µg/mL | 16 µg/mL | 16 µg/mL | 16 µg/mL | 16 µg/mL | 16 µg/mL | 16 µg/mL | 16 µg/mL | 16 µg/mL | 16 µg/mL | 16 µg/mL | Activity [15]: 16 µg/mL; Activity (Acinetobacter lwoffii [16]): 16 µg/mL
COc1cc(Cc2cnc(N)nc2N)cc(OC)c1OC [TRIMETHOPRIM] | 16 µg/mL | – | 16 µg/mL | 16 µg/mL | – | 16 µg/mL | – | 16 µg/mL | 16 µg/mL | 16 µg/mL | 16 µg/mL | 16 µg/mL | 16 µg/mL | 16 µg/mL | – | – | 16 µg/mL | 16 µg/mL | 16 µg/mL | 16 µg/mL | –
